Experimental data of several laboratories.
Protocols differ between the studies behind these lines.
Target: Mitogen-activated protein kinase 10 (MAPK10, Homo sapiens, UniProt P53779)

| SMILES | assay | setting | measurement | result |
| --- | --- | --- | --- | --- |
| N#CC1(c2ccccn2)CCN(Cc2cc(C(=O)O)c(=O)n3ccccc23)CC1 | cell-free assay, competition with immobilised ligand | 1 µM | remaining binding | 82% |
| O=c1[nH]c2ccccc2n1C1CCN(Cc2ccc(-c3[nH]c4cc5ncnc5cc4nc3-c3ccccc3)cc2)CC1 | cell-free assay | 0.5 µM | remaining signal | 96% |
| COc1cc(Nc2ncc(F)c(Nc3ccc4c(n3)NC(=O)C(C)(C)O4)n2)cc(OC)c1OC | binding, competition with immobilised ligand | 10 µM | inhibition | 100% |
| Cc1nn(C)cc1-c1nc2c(N3CCN(Cc4ccc(Cl)cc4)CC3)c(Cl)cnc2[nH]1 | binding, competition with immobilised ligand | 1 µM | remaining binding | 100% |
| NC(=O)c1nc(Nc2ccccc2)sc1NC(=O)C1CCCCC1 | cell-free assay, competition with immobilised ligand | 10 µM | remaining binding | 5.4% |
| Nc1ncc(-c2nc(N3CCOCC3)nc(N3CCOCC3)n2)c(C(F)F)n1 | binding, competition with immobilised ligand | 10 µM | remaining binding | 90% |
| Cn1cc(-c2cc(F)cc(N3CCn4c(cc5c4CCCC5)C3=O)c2CO)cc(Nc2ccc(N3CCN(C4COC4)CC3)cn2)c1=O | enzyme activity, inhibitor | 0.1 µM | inhibition | 5% |
| Cn1cncc1[C@](O)(COc1ccc(C#N)cc1-c1ccc(OC(F)(F)F)cc1)c1ccc(C#N)cc1 | cell-free assay, competition with immobilised ligand | 1 µM | remaining binding | 70% |
| COc1ncccc1-c1cnn2ccc(N3CCN(C(=O)OC(C)C)CC3)nc12 | binding, competition with immobilised ligand | 1 µM | remaining binding | 100% |
| CC(C)(C)c1cc(C=C(C#N)C#N)cc(Br)c1O | enzyme activity, inhibitor | 0.5 µM | remaining activity | 92.5% |
